Our source for the IC50 and inhibition values is ChEMBL document CHEMBL4433236, “Synthesis and structure activity relationships of a series of 4-amino-1H-pyrazoles as covalent inhibitors of CDK14” (Bioorg Med Chem Lett, 2019).

Assay [1] has as its target Cyclin-dependent kinase 14/Cyclin-Y (Homo sapiens, UniProt O94921). As to the kind of experiment: Inhibition of recombinant GST-tagged human full length CDK14/cyclin Y (2 to end residues) preincubated for 30 mins by Lantha screen eu binding assay. Type of assay: protein-complex assay. A digest of the protocol: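 CDK14 binding was measured in a LanthaScreen binding assay. IC50 is the average of three replicates, reported ± standard error.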

For another assay, the system named is HCT-116. As to the kind of experiment: Antiproliferative activity against human HCT116 cells assessed as reduction in cell viability after 72 hrs by cell titer glo-based luminescence assay. The format is functional. To be noted: HCT-116, 72 h.
The target of assay [2] is T1, Cyclin-dependent kinase 14 (Homo sapiens, UniProt O94921). As to the kind of experiment: Inhibition of FLAG-tagged CDK14 (unknown origin) expressed in human HEK293 cells assessed as blocking of CDK14 pulldown up to 1000 nM incubated for 4 hrs by biotinylated JNK-IN- based pull down assay. Type of assay: cell-based. The essentials: (§1)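 Cells were treated with compound at various doses for 4 h and then lysed. Lysates were incubated with biotinylated JNK-IN-7 and captured on streptavidin-coated beads. CDK14 capture was detected by western blot.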

Assay [3] addresses T1, Cyclin-dependent kinase 14. The assay is described as follows: Inhibition of FLAG-tagged CDK14 (unknown origin) expressed in human HEK293 cells assessed as blocking of CDK14 pulldown incubated for 4 hrs by biotinylated JNK-IN- based pull down assay. The format is cell-based. The essentials:
as §1

Assay [4] addresses T1, Cyclin-dependent kinase 14. The assay is described as follows: Inhibition of FLAG-tagged CDK14 (unknown origin) expressed in human HEK293 cells assessed as blocking of CDK14 pulldown at 500 to 1000 nM incubated for 4 hrs by biotinylated JNK-IN- based pull down assay. Type of assay: cell-based. The essentials:
as §1

In another assay the target is CDK2/Cyclin-Y (Homo sapiens, UniProt P24941+Q8ND76). The assay is described as follows: Inhibition of recombinant NanoLuc-tagged CDK2/cyclin Y expressed in human HCT116 cells at 1 uM incubated for 20 to 24 hrs by NanoBRET assay. The format is cell-based.
In assay [5] the target is Cyclin-dependent kinase 17 (Homo sapiens) (UniProt Q00537). The assay is described as follows: Inhibition of CDK17 in human HCT116 cells at 1 uM incubated for 4 hrs by KINATIV live cell profiling protocol based assay. A digest of the protocol:
(§2)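 Cellular kinase selectivity was profiled on the KiNativ platform, with compounds tested at 1 μM.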

Assay [6] deals with Cyclin-dependent kinase 18 (Homo sapiens) (UniProt Q07002). As to the kind of experiment: Inhibition of CDK18 in human HCT116 cells at 1 uM incubated for 4 hrs by KINATIV live cell profiling protocol based assay. The essentials: as §2
Assay [7] has as its target Cyclin-dependent kinase 16 (Homo sapiens) (UniProt Q00536). The assay is described as follows: Inhibition of CDK16 in human HCT116 cells at 1 uM incubated for 4 hrs by KINATIV live cell profiling protocol based assay. The essentials:
as §2

Active and inactive are the calls of the source. The rule behind the calls is not given here.

Sequence of Cyclin-dependent kinase 14/Cyclin-Y (O94921 whole entry): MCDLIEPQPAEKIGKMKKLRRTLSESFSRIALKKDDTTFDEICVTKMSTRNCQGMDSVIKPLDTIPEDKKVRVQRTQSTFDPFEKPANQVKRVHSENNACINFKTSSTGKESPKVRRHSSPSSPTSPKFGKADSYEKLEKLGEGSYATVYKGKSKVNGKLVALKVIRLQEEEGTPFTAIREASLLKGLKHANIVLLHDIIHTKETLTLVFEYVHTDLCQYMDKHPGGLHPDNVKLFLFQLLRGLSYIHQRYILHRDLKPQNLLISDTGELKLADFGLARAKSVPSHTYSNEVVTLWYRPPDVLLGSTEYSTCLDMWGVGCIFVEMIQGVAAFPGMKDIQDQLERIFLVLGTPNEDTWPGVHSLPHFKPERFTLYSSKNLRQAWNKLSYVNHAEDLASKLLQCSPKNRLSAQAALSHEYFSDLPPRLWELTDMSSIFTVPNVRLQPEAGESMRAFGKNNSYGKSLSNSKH
Sequence of Cyclin-dependent kinase 14/Cyclin-Y (Q8ND76 whole entry, further chain): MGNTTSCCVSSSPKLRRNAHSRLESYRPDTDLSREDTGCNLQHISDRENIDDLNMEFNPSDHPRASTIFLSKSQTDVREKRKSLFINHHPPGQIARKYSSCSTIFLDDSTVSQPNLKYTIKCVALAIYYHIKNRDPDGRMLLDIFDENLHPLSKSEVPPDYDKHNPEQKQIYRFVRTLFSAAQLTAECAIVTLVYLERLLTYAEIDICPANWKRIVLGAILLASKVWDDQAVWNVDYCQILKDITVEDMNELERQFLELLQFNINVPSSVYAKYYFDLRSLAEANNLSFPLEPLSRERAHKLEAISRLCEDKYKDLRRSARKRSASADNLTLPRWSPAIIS
T1 sequence (O94921 whole entry): as the sequence (O94921 whole entry) above
Sequence of Cyclin-dependent kinase 17 (Homo sapiens) (Q00537 whole entry, looked up): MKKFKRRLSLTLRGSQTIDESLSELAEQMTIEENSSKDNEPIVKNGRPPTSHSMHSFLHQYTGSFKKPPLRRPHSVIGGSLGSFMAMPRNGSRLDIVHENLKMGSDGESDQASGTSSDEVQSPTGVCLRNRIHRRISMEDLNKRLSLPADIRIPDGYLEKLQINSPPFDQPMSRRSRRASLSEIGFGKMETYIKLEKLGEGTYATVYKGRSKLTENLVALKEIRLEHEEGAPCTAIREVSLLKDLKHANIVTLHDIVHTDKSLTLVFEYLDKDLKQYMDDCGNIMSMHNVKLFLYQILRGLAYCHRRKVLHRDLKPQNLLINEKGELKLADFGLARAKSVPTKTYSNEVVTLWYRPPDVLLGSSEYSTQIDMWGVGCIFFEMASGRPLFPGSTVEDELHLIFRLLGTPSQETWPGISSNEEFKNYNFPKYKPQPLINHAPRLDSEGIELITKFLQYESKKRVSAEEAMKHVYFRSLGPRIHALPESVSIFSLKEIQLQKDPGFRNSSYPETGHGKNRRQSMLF
Sequence of Cyclin-dependent kinase 16 (Homo sapiens) (Q00536 whole entry): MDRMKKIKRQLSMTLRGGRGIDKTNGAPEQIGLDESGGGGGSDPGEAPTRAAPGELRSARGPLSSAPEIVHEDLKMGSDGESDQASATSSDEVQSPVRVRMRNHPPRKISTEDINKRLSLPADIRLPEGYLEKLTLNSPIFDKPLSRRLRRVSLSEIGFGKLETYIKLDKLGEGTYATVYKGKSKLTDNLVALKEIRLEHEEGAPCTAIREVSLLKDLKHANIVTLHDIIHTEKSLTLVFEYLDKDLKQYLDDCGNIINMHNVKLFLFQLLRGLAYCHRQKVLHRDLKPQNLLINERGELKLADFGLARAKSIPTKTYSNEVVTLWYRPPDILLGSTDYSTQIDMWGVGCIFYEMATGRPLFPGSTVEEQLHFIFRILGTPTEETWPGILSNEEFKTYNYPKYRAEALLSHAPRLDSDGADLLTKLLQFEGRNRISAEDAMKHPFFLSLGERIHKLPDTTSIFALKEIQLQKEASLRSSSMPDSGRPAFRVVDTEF
Sequence of Cyclin-dependent kinase 18 (Homo sapiens) (Q07002 whole entry): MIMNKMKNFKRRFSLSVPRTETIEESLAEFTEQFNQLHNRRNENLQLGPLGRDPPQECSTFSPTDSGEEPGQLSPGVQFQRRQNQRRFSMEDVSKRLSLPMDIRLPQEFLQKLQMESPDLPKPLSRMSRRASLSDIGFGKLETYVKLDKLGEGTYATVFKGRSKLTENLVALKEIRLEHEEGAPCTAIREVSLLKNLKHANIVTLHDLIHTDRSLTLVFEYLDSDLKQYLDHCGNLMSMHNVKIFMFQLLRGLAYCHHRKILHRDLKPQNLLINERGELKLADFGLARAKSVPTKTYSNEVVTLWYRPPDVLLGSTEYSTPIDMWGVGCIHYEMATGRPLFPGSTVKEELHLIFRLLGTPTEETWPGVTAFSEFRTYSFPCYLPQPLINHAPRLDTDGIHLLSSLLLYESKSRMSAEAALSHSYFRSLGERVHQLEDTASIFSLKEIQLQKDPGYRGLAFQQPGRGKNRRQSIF

Take `CN(C)CC/C=C/C(=O)Nc1ccc(S(=O)(=O)N2CC[C@@H](NC(=O)c3n[nH]cc3NC(=O)c3c(Cl)cccc3Cl)C2)cc1`: the values for the IC50 (in [1]; with HCT-116; in assay [3]) were 41 nM, greater than 10000 nM and greater than 1000 nM, respectively. Also, the inhibition result in assay [2] was “Active”.

Turning to `Cc1cc(NC(=O)c2cccc(NC(=O)/C=C/CN(C)C)c2)ccc1NC(=O)c1n[nH]cc1NC(=O)c1c(Cl)cccc1Cl`, the figures for the IC50 (in assay [1]; in the assay with HCT-116) were greater than 1000 nM and 320 nM, respectively.

For the molecule `C=CC(=O)Nc1cccc(C(=O)N2CCC(NC(=O)c3n[nH]cc3NC(=O)c3c(Cl)cccc3Cl)CC2)c1`, the inhibition entry in assay [4] is “Active”. For the same molecule, the IC50 was 45 nM in [1] and 32 nM with HCT-116.

In the case of `CN(C)C/C=C/C(=O)Nc1cccc(S(=O)(=O)N2CCC(NC(=O)c3n[nH]cc3NC(=O)c3c(Cl)cc(Cl)cc3Cl)CC2)c1`, the half-inhibitory concentration (IC50) at CDK2/Cyclin-Y was 256 nM; in the assay with HCT-116, 1140 to 5900 nM. Further, the inhibition in assay [5] was greater than 75%; in assay [6], greater than 75%; in assay [7] it was greater than 90%.

As for `C=CC(=O)Nc1cccc(C(=O)Nc2ccc(NC(=O)c3n[nH]cc3NC(=O)c3c(Cl)cccc3Cl)c(C)c2)c1`, the IC50 in [1] was greater than 1000 nM.

In the case of `CN(C)C/C=C/C(=O)Nc1cccc(C(=O)Nc2ccc(NC(=O)c3n[nH]cc3NC(=O)c3c(Cl)cccc3Cl)cc2)c1`, the inhibition result in assay [4] is “Active”. Besides, the concentration for half-maximal inhibition (IC50) with HCT-116 worked out at 38 nM; in assay [3] it was 1000 nM.

For `CN(C)C/C=C/C(=O)Nc1cccc(S(=O)(=O)N2CCC(NC(=O)c3n[nH]cc3NC(=O)c3ccccc3)CC2)c1`, the IC50 in assay [1] turned out to be 3 nM; with HCT-116, 440 nM; in [3] it was 1000 nM.
